From ChEMBL document CHEMBL1955778, “Design and synthesis of novel 7-aminoquinazoline derivatives: antitumor and anticonvulsant activities” (Bioorg Med Chem Lett, 2012)

How the values were obtained:
SNB-75 = experiment: Growth inhibition of human SNB75 cells at 10 uM relative to control; format: functional; conditions: read-out: GI
How it was run: (§1)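 Single-dose screen across the 60-cell-line human tumor panel at 10 μM. Growth inhibition is reported as a percentage, taken as 100 minus the % growth relative to untreated control.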

A549 = experiment: Growth inhibition of human A549 cells at 10 uM relative to control; format: functional; conditions: read-out: GI
How it was run: (§2)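 Each cell line in a 60-line human tumour panel exposed to one 10 μM concentration. Growth inhibition percentage computed as 100 minus the percentage activity relative to control.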

SK-MEL-5 = experiment: Growth inhibition of human SK-MEL-5 cells at 10 uM relative to control; format: functional; conditions: read-out: GI; how it was run: as §2
SNB-19 = experiment: Growth inhibition of human SNB19 cells at 10 uM relative to control; format: functional; conditions: read-out: GI; how it was run: as §1
CAKI-1 = experiment: Growth inhibition of human CAKI-1 cells at 10 uM relative to control; format: functional; conditions: read-out: GI; how it was run: as §2
HCT-15 = experiment: Growth inhibition of human HCT15 cells at 10 uM relative to control; format: functional; conditions: read-out: GI; how it was run: as §2
A498 = experiment: Growth inhibition of human A498 cells at 10 uM relative to control; format: functional; conditions: read-out: GI; how it was run: as §2
M14 = experiment: Growth inhibition of human M14 cells at 10 uM relative to control; format: functional; conditions: read-out: GI; how it was run: as §2
HL-60(TB) = experiment: Growth inhibition of human HL-60(TB) cells at 10 uM relative to control; format: functional; conditions: read-out: GI
How it was run: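 Single-dose screen at 10 μM across the 60-cell-line tumour panel. Percent growth inhibition = 100 minus percent growth activity relative to untreated control.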

Mus musculus [1] = experiment: Anticonvulsant activity in mouse assessed as protection against maximal electroshock-induced seizure at 1 mmol/kg, ip administered 30 min prior to maximal electroshock-challenge measured after 60 mins relative to control; format: functional
EKVX = experiment: Growth inhibition of human EKVX cells at 10 uM relative to control; format: functional; conditions: read-out: GI; how it was run: as §2
OVCAR-8 = experiment: Growth inhibition of human OVCAR8 cells at 10 uM relative to control; format: functional; conditions: read-out: GI; how it was run: as §2
U-251 = experiment: Growth inhibition of human U251 cells at 10 uM relative to control; format: functional; conditions: read-out: GI; how it was run: as §1
HOP-62 = experiment: Growth inhibition of human HOP62 cells at 10 uM relative to control; format: functional; conditions: read-out: GI; how it was run: as §2
SF-295 = experiment: Growth inhibition of human SF295 cells at 10 uM relative to control; format: functional; conditions: read-out: GI; how it was run: as §2
MOLT-4 = experiment: Growth inhibition of human MOLT4 cells at 10 uM relative to control; format: functional; conditions: read-out: GI; how it was run: as §2
K562 = experiment: Growth inhibition of human K562 cells at 10 uM relative to control; format: functional; conditions: read-out: GI; how it was run: as §2
MCF7 = experiment: Growth inhibition of human MCF7 cells at 10 uM relative to control; format: functional; conditions: read-out: GI; how it was run: as §2
Mus musculus [2] = experiment: Anticonvulsant activity in mouse assessed as protection against strychnine-induced seizure at 1 mmol/kg, ip administered 30 min prior to strychnine-challenge measured after 60 mins relative to control; format: functional
OVCAR-5 = experiment: Growth inhibition of human OVCAR5 cells at 10 uM relative to control; format: functional; conditions: read-out: GI; how it was run: as §2
UACC-62 = experiment: Growth inhibition of human UACC62 cells at 10 uM relative to control; format: functional; conditions: read-out: GI; how it was run: as §1
MDA-MB-468 = experiment: Growth inhibition of human MDA-MB-468 cells at 10 uM relative to control; format: functional; conditions: read-out: GI; how it was run: as §2
SN12C = experiment: Growth inhibition of human SN12C cells at 10 uM relative to control; format: functional; conditions: read-out: GI; how it was run: as §1
SR = experiment: Growth inhibition of human SR cells at 10 uM relative to control; format: functional; conditions: read-out: GI; how it was run: as §1
OVCAR-4 = experiment: Growth inhibition of human OVCAR4 cells at 10 uM relative to control; format: functional; conditions: read-out: GI; how it was run: as §2
UO-31 = experiment: Growth inhibition of human UO31 cells at 10 uM relative to control; format: functional; conditions: read-out: GI; how it was run: as §1
RPMI-8226 = experiment: Growth inhibition of human RPMI8226 cells at 10 uM relative to control; format: functional; conditions: read-out: GI; how it was run: as §2
T47D = experiment: Growth inhibition of human T47D cells at 10 uM relative to control; format: functional; conditions: read-out: GI; how it was run: as §1
BT-549 = experiment: Growth inhibition of human BT549 cells at 10 uM relative to control; format: functional; conditions: read-out: GI; how it was run: as §2
MDA-MB-435 = experiment: Growth inhibition of human MDA-MB-435 cells at 10 uM relative to control; format: functional; conditions: read-out: GI; how it was run: as §2
HCT-116 = experiment: Growth inhibition of human HCT116 cells at 10 uM relative to control; format: functional; conditions: read-out: GI; how it was run: as §2
ACHN = experiment: Growth inhibition of human ACHN cells at 10 uM relative to control; format: functional; conditions: read-out: GI; how it was run: as §2
SF-539 = experiment: Growth inhibition of human SF539 cells at 10 uM relative to control; format: functional; conditions: read-out: GI; how it was run: as §2
PC-3 = experiment: Growth inhibition of human PC3 cells at 10 uM relative to control; format: functional; conditions: read-out: GI; how it was run: as §2
Mus musculus [3] = experiment: Anticonvulsant activity in mouse assessed as protection against pentylenetetrazol-induced seizure at 1 mmol/kg, ip administered 30 min prior to pentylenetetrazol-challenge measured after 60 mins relative to control; format: functional
TK-10 = experiment: Growth inhibition of human TK10 cells at 10 uM relative to control; format: functional; conditions: read-out: GI; how it was run: as §1
Malme-3M = experiment: Growth inhibition of human MALME-3M cells at 10 uM relative to control; format: functional; conditions: read-out: GI; how it was run: as §2
KM12 = experiment: Growth inhibition of human KM12 cells at 10 uM relative to control; format: functional; conditions: read-out: GI; how it was run: as §2
Mus musculus [4] = species on record: Mus musculus; experiment: Protective index, ratio of TD50 for mouse to ED50 for pentylenetetrazol-induced seizure in mouse; format: functional
How it was run: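 Mice. Index is TD50/ED50. TD50 is the dose causing minimal neurological toxicity in 50% of mice in the Chimney test. ED50 is the dose protecting 50% of mice against pentylenetetrazole-induced seizures. Both are estimated from testing at several doses.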

Mus musculus [5] = experiment: Anticonvulsant activity in ip dosed mouse assessed as protection against pentylenetetrazol-induced seizure administered 30 min prior to pentylenetetrazol-challenge measured after 60 mins; format: functional
How it was run: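 Mice received several doses for quantification. ED50 taken as the dose protecting 50% of mice against pentylenetetrazol-induced seizures.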

SK-OV-3 = experiment: Growth inhibition of human SKOV3 cells at 10 uM relative to control; format: functional; conditions: read-out: GI; how it was run: as §2
Mus musculus [6] = experiment: Anticonvulsant activity in mouse assessed as protection against picrotoxin-induced seizure at 1 mmol/kg, ip administered 30 min prior to picrotoxin-challenge measured after 60 mins relative to control; format: functional
[7] = Toxicity in ip dose mouse assessed as mortality; format: organism-based; conditions: in vivo
How it was run: (§3)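 In mice, LD50 is the dose causing 50% mortality. ED50 is the dose protecting 50% of mice against pentylenetetrazole-induced seizures. Therapeutic index = LD50/ED50.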

CCRF-CEM = experiment: Growth inhibition of human CCRF-CEM cells at 10 uM relative to control; format: functional; conditions: read-out: GI; how it was run: as §2
MDA-MB-231 = experiment: Growth inhibition of human MDA-MB-231 cells at 10 uM relative to control; format: functional; conditions: read-out: GI; how it was run: as §2
[8] = Therapeutic index, ratio of LD50 for mouse to ED50 for pentylenetetrazol-induced seizure in mouse; format: organism-based; conditions: in vivo, read-out: Ratio LD50/ED50; how it was run: as §3
RXF 393 = experiment: Growth inhibition of human RXF393 cells at 10 uM relative to control; format: functional; conditions: read-out: GI; how it was run: as §2
OVCAR-3 = experiment: Growth inhibition of human OVCAR3 cells at 10 uM relative to control; format: functional; conditions: read-out: GI; how it was run: as §2
[9] = Neurotoxicity in ip dosed mouse assessed as impaired motor coordination administered 30 mins prior to test by chimney test; format: toxicity, organism-based; conditions: in vivo
How it was run: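 Mice, Chimney test. TD50 is the dose that produces minimal neurological toxicity (impaired motor coordination) in 50% of animals, estimated from testing at several doses.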

Row | SMILES | inhibition of growth at 10 µM (SNB-75) [%] | inhibition of growth at 10 µM (A549) [%] | inhibition of growth at 10 µM (SK-MEL-5) [%] | inhibition of growth at 10 µM (CAKI-1) [%] | inhibition of growth at 10 µM (HL-60(TB)) [%] | Activity (Mus musculus [1]) [%] | inhibition of growth at 10 µM (EKVX) [%] | inhibition of growth at 10 µM (MOLT-4) [%] | inhibition of growth at 10 µM (K562) [%] | inhibition of growth at 10 µM (MCF7) [%] | Activity (Mus musculus [2]) [%] | inhibition of growth at 10 µM (UACC-62) [%] | inhibition of growth at 10 µM (SN12C) [%] | inhibition of growth at 10 µM (OVCAR-4) [%] | inhibition of growth at 10 µM (UO-31) [%] | inhibition of growth at 10 µM (RPMI-8226) [%] | inhibition of growth at 10 µM (T47D) [%] | inhibition of growth at 10 µM (MDA-MB-435) [%] | inhibition of growth at 10 µM (ACHN) [%] | inhibition of growth at 10 µM (SF-539) [%] | also measured
1 | Cc1ccccc1-n1c(C)nc2cc(NC(=O)c3ccccc3)ccc2c1=O | 21.2 | 11 | 17 | 4 | 6 | 33 | 11.1 | 8.2 | 9 | 7 | 0 | 23 | 15 | 17.3 | 2.5 | 2 | 28 | 16.3 | 24 | 10 | inhibition of growth at 10 µM (SNB-19): 14%; inhibition of growth at 10 µM (HCT-15): 3.7%; inhibition of growth at 10 µM (A498): 23%; inhibition of growth at 10 µM (M14): 12%; inhibition of growth at 10 µM (OVCAR-8): 5%; inhibition of growth at 10 µM (U-251): 9%; inhibition of growth at 10 µM (HOP-62): 5%; inhibition of growth at 10 µM (SF-295): 29%; inhibition of growth at 10 µM (OVCAR-5): 12%; inhibition of growth at 10 µM (MDA-MB-468): 2%; inhibition of growth at 10 µM (SR): 3.5%; inhibition of growth at 10 µM (BT-549): 18%; inhibition of growth at 10 µM (HCT-116): 3.2%; inhibition of growth at 10 µM (PC-3): 8%; Activity (Mus musculus [3]): 33%; inhibition of growth at 10 µM (TK-10): 24%; inhibition of growth at 10 µM (Malme-3M): 6%; inhibition of growth at 10 µM (KM12): 26.6%
2 | Cc1ccccc1-n1c(C)nc2cc(N3C(=O)CSC3c3ccc(Cl)cc3)ccc2c1=O (stereo unspecified) | 7.6 | 12 | 4 | 3 | 6 | 100 | 4 | 39.1 | 8.4 | 5.2 | 0 | 18 | 5 | 5 | 15 | 9.2 | 4 | 7.7 | 3.5 | 5 | Ratio TD50/ED50 (Mus musculus [4]): 1.5; ED50 (Mus musculus [5]): 410 µmol/kg; inhibition of growth at 10 µM (SK-OV-3): 29.2%; Activity (Mus musculus [6]): 75%; LD50 [7]: 1040 µmol/kg; inhibition of growth at 10 µM (CCRF-CEM): 11.3%; inhibition of growth at 10 µM (MDA-MB-231): 23.7%; selectivity ratio [8]: 2.53; inhibition of growth at 10 µM (RXF 393): 3%; inhibition of growth at 10 µM (PC-3): 8%; Activity (Mus musculus [3]): 100%; inhibition of growth at 10 µM (OVCAR-3): 5.2%; TD50 at 0.5 h [9]: 600 µmol/kg
